Measurements: ChEMBL document CHEMBL4699593, “Identification of 2,4-Disubstituted Imidazopyridines as Hemozoin Formation Inhibitors with Fast-Killing Kinetics and In Vivo Efficacy in the Plasmodium falciparum NSG Mouse Model” (J Med Chem, 2020)
In brackets after ≈: the same amount, converted by molar mass. Activity calls are given as the source filed them. No cut-off for these calls is given here.

Experiments:
[1] = Cmax in Plasmodium falciparum 3D70087/N9 infected NSG mouse at 50 mg/kg, po by LC-MS/MS analysis; type: ADME, organism-based; set-up: route oral, dose 50 mg/kg; conditions: in vivo
Summary of the method: (§1)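 Oral (PO) dosing of NSG (NODscidIL2Rγnull) mice infected with P. falciparum. Cmax and AUC0–24 are taken from the infected-mouse PK analysis and are also expressed divided by dose.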

[2] = AUC in Plasmodium falciparum infected NSG mouse at 62 mg/kg, po by LC-MS/MS analysis; type: ADME, organism-based; set-up: dose 62 mg/kg; conditions: in vivo
[3] = system: Plasmodium falciparum; assay: Antimalarial activity against Plasmodium falciparum 3D70087/N9 infected in NOD-SCID IL2Rgamma null mouse assessed as parasitemia at 100 mg/kg, po qd administered for 4 days measured on day 6 post-infection by microscopy based flow cytometry; type: functional, organism-based; conditions: time 4.0 day
[4] = AUC (0 to 24 hrs) in Plasmodium falciparum 3D70087/N9 infected NSG mouse at 15 mg/kg, po by LC-MS/MS analysis; type: ADME, organism-based; set-up: time < 24 hr, route oral, dose 15 mg/kg; conditions: in vivo; summary of the method: as §1
[5] = Aqueous solubility of compound in phosphate buffer saline at pH 6.5 incubated for 20 hrs under shaking condition by shake-flask method based HPLC-DAD analysis; type: physicochemical; conditions: phosphate buffered saline
Summary of the method: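 Equilibrium aqueous solubility was measured at pH 6.5 using a miniaturized shake-flask method.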

[6] = Cmax in Balb/C mouse at 2 mg/kg, iv by LC-MS/MS analysis; type: ADME, organism-based; set-up: route intravenous, dose 2 mg/kg; conditions: in vivo
Summary of the method: (§2)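 Healthy Balb/c mice dosed i.v. or orally. Parameters come from non-compartmental analysis of compound concentration over time. […] Clearance is blood clearance (CL_b).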

[7] = system: Plasmodium berghei; assay: Antiplasmodial activity against luciferase-expressing Plasmodium berghei sporozoites liver stage infected in human HepG2 cells expressing GFP-CD81 fusion protein incubated for 48 hrs by luciferase reporter gene based bioluminescence assay; type: functional, organism-based; conditions: HepG2, 48 h
Summary of the method: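 Liver-stage activity was measured in vitro with rodent P. berghei sporozoites. Values are the mean of 3 technical replicates from the luciferase assay; individual values varied less than 2×.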

[8] = Dose normalized AUC (0 to 24 hrs) in Plasmodium falciparum 3D70087/N9 infected NSG mouse at 1.5 mg/kg, po by LC-MS/MS analysis; type: ADME, organism-based; conditions: in vivo; summary of the method: as §1
[9] = AUC (0 to t) in Balb/C mouse at 2 mg/kg, iv by LC-MS/MS analysis; type: ADME, organism-based; set-up: dose 2 mg/kg; conditions: in vivo; summary of the method: as §2
[10] = Dose normalized Cmax in Plasmodium falciparum 3D70087/N9 infected NSG mouse at 1.5 mg/kg, po by LC-MS/MS analysis; type: ADME, organism-based; conditions: in vivo; summary of the method: as §1
[11] = system: Plasmodium falciparum; assay: Antimalarial activity against asexual blood stage Plasmodium falciparum assessed as time required to show 99.9% reduction of parasitemia at 10 times IC50; type: functional
[12] = Tmax in Plasmodium falciparum 3D70087/N9 infected NSG mouse at 50 mg/kg, po by LC-MS/MS analysis; type: ADME, organism-based; conditions: in vivo
Summary of the method: (§3)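 P. falciparum-infected NSG mice received escalating single oral doses of 1.5, 5, 15, 50 and 100 mg/kg.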

[13] = Tmax in Plasmodium falciparum 3D70087/N9 infected NSG mouse po by LC-MS/MS analysis; conditions: in vivo
[14] = Dose normalized AUC (0 to 24 hrs) in Plasmodium falciparum 3D70087/N9 infected NSG mouse at 15 mg/kg, po by LC-MS/MS analysis; type: ADME, organism-based; conditions: in vivo; summary of the method: as §1
[15] = AUC (0 to 24 hrs) in Plasmodium falciparum 3D70087/N9 infected NSG mouse at 1.5 mg/kg, po by LC-MS/MS analysis; type: ADME, organism-based; set-up: time < 24 hr, route oral, dose 1.5 mg/kg; conditions: in vivo; summary of the method: as §1
[16] = AUC (0 to 24 hrs) in Plasmodium falciparum 3D70087/N9 infected NSG mouse at 50 mg/kg, po by LC-MS/MS analysis; type: ADME, organism-based; set-up: time < 24 hr, route oral, dose 50 mg/kg; conditions: in vivo; summary of the method: as §1
[17] = system: Plasmodium falciparum; assay: Antimalarial activity against asexual blood stage Plasmodium falciparum assessed as reduction in parasitemia by measuring log parasite reduction ratio at 10 times IC50; type: functional
[18] = system: Plasmodium falciparum; assay: Antimalarial activity against asexual blood stage Plasmodium falciparum assessed as reduction in parasitemia by measuring lag time at 10 times IC50; type: functional
[19] = system: Plasmodium falciparum; assay: Antiplasmodial activity against multidrug-sensitive asexual blood stage Plasmodium falciparum NF54 strain assessed as reduction in parasite growth after 72 hrs by NBT reagent based LDH assay; type: functional, organism-based; conditions: NF54, 72 h
[20] = Dose normalized AUC (0 to 24 hrs) in Plasmodium falciparum 3D70087/N9 infected NSG mouse at 50 mg/kg, po by LC-MS/MS analysis; type: ADME, organism-based; conditions: in vivo; summary of the method: as §1
[21] = system: hERG; assay: Selectivity index, ratio of IC50 for inhibition of human ERG by patch clamp method to IC50 for antiplasmodial activity against multidrug-sensitive asexual blood stage Plasmodium falciparum NF54; type: toxicity; conditions: read-out: Ratio IC50
[22] = Tmax in Plasmodium falciparum 3D70087/N9 infected NSG mouse at 15 mg/kg, po by LC-MS/MS analysis; type: ADME, organism-based; conditions: in vivo; summary of the method: as §3
[23] = AUC (0 to 24 hrs) in Plasmodium falciparum 3D70087/N9 infected NSG mouse at 100 mg/kg, po by LC-MS/MS analysis; type: ADME, organism-based; set-up: time < 24 hr, route oral, dose 100 mg/kg; conditions: in vivo; summary of the method: as §1
[24] = system: Plasmodium falciparum; assay: Antiplasmodial activity against multidrug-resistant asexual blood stage Plasmodium falciparum K1 strain assessed as reduction in parasite growth after 72 hrs by NBT reagent based LDH assay; type: functional, organism-based; conditions: K1, 72 h
Summary of the method: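 Asexual blood-stage K1 (multidrug-resistant) parasites were read out by the parasite lactate dehydrogenase (pLDH) assay. […] Most individual values varied less than 2× (maximum 3×).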

[25] = biological target: Voltage-gated inwardly rectifying potassium channel KCNH2 (Homo sapiens, UniProt Q12809); assay: Inhibition of human ERG by patch clamp method
[26] = Clearance in Balb/C mouse blood at 2 mg/kg, iv by LC-MS/MS analysis; type: ADME, organism-based; conditions: whole blood; summary of the method: as §2
[27] = system: Plasmodium falciparum; assay: Antiplasmodial activity against early ring-stage synchronized Plasmodium falciparum assessed as decrease in hemozoin formation after 32 hrs by Giemsa-staining based haemocytometric counting method; type: functional, organism-based
[28] = Dose normalized Cmax in Plasmodium falciparum 3D70087/N9 infected NSG mouse at 200 mg/kg, po by LC-MS/MS analysis; type: ADME, organism-based; conditions: in vivo; summary of the method: as §1
[29] = Cmax in Plasmodium falciparum 3D70087/N9 infected NSG mouse at 100 mg/kg, po by LC-MS/MS analysis; type: ADME, organism-based; set-up: route oral, dose 100 mg/kg; conditions: in vivo; summary of the method: as §1
[30] = Terminal half life in Balb/C mouse at 20 mg/kg, po by LC-MS/MS analysis; type: ADME, organism-based; conditions: in vivo, read-out: beta t1/2 (converted)
Summary of the method: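 Healthy Balb/c mice were given the compound i.v. or orally. Parameters come from non-compartmental analysis: AUC from 0 h to t_last, blood clearance, volume at steady state, terminal half-life, Tmax. Oral bioavailability F is derived from the i.v. and p.o. data.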

[31] = Tmax in Plasmodium falciparum 3D70087/N9 infected NSG mouse at 1.5 mg/kg, po by LC-MS/MS analysis; type: ADME, organism-based; conditions: in vivo; summary of the method: as §3
[32] = system: CHO; assay: Cytotoxicity against CHO cells assessed as reduction in cell viability by MTT assay; type: cell-based, Cricetulus griseus; conditions: chinese hamster
Summary of the method: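 Cytotoxicity was measured in Chinese hamster ovary (CHO) cells and reported as CC50. The selectivity index is CC50 divided by NF54 IC50.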

[33] = Dose normalized Cmax in Plasmodium falciparum 3D70087/N9 infected NSG mouse at 100 mg/kg, po by LC-MS/MS analysis; type: ADME, organism-based; conditions: in vivo; summary of the method: as §1

Sequence of Voltage-gated inwardly rectifying potassium channel KCNH2 (Q12809 whole entry): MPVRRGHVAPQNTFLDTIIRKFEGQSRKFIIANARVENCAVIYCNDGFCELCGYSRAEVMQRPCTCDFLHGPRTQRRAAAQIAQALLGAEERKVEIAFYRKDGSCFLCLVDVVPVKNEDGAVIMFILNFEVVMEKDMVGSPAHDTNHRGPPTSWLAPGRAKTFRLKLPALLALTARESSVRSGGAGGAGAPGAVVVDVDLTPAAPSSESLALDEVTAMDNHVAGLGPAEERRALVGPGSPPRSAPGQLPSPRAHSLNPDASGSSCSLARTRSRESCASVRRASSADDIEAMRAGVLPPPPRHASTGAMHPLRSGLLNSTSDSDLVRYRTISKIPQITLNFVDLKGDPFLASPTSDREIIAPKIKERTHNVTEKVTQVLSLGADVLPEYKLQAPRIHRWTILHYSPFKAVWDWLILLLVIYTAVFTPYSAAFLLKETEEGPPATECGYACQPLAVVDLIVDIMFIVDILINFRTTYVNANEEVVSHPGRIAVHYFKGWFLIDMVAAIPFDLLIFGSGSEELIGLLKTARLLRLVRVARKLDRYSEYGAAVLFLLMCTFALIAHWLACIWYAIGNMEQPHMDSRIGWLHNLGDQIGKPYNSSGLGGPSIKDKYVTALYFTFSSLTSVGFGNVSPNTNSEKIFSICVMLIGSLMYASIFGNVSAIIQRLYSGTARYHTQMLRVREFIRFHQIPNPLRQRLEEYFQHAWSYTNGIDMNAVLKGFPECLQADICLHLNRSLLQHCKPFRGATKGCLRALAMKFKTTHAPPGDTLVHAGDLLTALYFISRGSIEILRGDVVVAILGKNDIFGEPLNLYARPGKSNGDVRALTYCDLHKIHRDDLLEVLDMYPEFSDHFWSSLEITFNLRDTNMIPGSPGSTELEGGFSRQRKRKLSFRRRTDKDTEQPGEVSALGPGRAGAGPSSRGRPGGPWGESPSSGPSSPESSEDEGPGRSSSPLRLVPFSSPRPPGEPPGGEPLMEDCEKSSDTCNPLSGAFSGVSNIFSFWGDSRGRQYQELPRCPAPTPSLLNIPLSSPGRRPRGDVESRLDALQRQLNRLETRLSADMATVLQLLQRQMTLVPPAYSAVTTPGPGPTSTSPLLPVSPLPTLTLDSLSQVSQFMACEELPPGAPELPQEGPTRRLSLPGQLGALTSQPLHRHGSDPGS

For CN1CCN(CC2CCN(c3nccc4[nH]c(-c5cc(F)cc(F)c5)nc34)CC2)CC1, which Cmax [1] is on record?
The Cmax was 2840 nM.

And the AUC [2]?
The AUC was 58.3 µM·h.

What about the Activity [3] of the same molecule?
Its Activity is “Below limit of detection”.

What about the AUC [4] of the same molecule?
Its AUC is 969 µM·min.

And the solubility thermodynamic at 20 h [5]?
Its solubility thermodynamic at 20 h is 200 µM (≈ 85.3 µg/mL).

And the Cmax [6]?
Its Cmax is 600 nM.

And the IC50 [7]?
The IC50 was 14 µM.

And the AUC/dose [8]?
Its AUC/dose is 31 µM·kg·min/mg.

And the AUCt [9]?
The AUCt was 145 µM·min.

And the Cmax/dose [10]?
The Cmax/dose was 0.03 µM·kg/mg.

What about the Time [11] of the same molecule?
The Time was 31 h.

And the Tmax [12]?
The Tmax was 12.5 h.

And the Tmax [13]?
Its Tmax is 4 h.

And the AUC/dose [14]?
Its AUC/dose is 65 µM·kg·min/mg.

What about the AUC [15] of the same molecule?
Its AUC is 46 µM·min.

And the AUC [16]?
The AUC was 2856 µM·min.

What about the Ratio [17] of the same molecule?
Its Ratio is 4.9.

What about the Time [18] of the same molecule?
Its Time is 0 h.

And the IC50 [19]?
Its IC50 is 23 nM.

What about the AUC/dose [20] of the same molecule?
Its AUC/dose is 57 µM·kg·min/mg.

What about the selectivity ratio [21] of the same molecule?
Its selectivity ratio is > 1300.

And the Tmax [22]?
The Tmax was 6 h.

And the AUC [23]?
The AUC was 5142 µM·min.

What about the IC50 [24] of the same molecule?
The IC50 was 41 nM.

What about the IC50 [25] of the same molecule?
Its IC50 is > 30 µM.

What about the clearance [26] of the same molecule?
Its clearance is 20.2 mL/min/kg.

What about the Activity [27] of the same molecule?
The Activity was “Active”.

And the Cmax/dose [28]?
Its Cmax/dose is 0.06 µM·kg/mg.

And the Cmax [29]?
The Cmax was 6.68 µM.

What about the half-life [30] of the same molecule?
The half-life was 1960 min.

And the Tmax [31]?
The Tmax was 1.5 h.

And the CC50 [32]?
The CC50 was 23 µM.

What about the Cmax/dose [33] of the same molecule?
The Cmax/dose was 0.07 µM·kg/mg.
